{"data": "Assay results gathered from unrelated publications", "sample": "plasma", "route": "oral", "note": "Each line is one published result; the experiments were not run side by side."}
{"SMILES": "COc1ccc([C@@H]2CN(C(=O)[C@@H](O)CO)C[C@@]2(C)[C@@H](C)O)cc1OC1CN(c2ccc(C)cn2)C1", "host": "human", "dose": "0.5 mg", "notes": "single dose, healthy volunteers", "Vd/F [L]": 40.7}
{"SMILES": "c1cnc2ccc(Nc3nc(NC4CC4)c4nc[nH]c4n3)cc2c1", "host": "human", "dose": "100 mg/m²", "notes": "patients", "Vd/F [L]": 163}
{"SMILES": "NC[C@@](O)(c1ccc(Cl)cc1)c1ccc(-c2cn[nH]c2)cc1", "host": "human", "dose": "5 mg", "notes": "patients", "Vd/F [L]": 1400}
{"SMILES": "COc1cc(C(=O)NC2CCN(C)CC2)c(F)cc1Nc1ncc(C(F)(F)F)c(Oc2cccc3c2C(=O)N(C)C3)n1", "host": "human", "dose": "100 mg", "notes": "single dose, patients", "Vd/F [L]": 236}
{"SMILES": "CO[C@H]1CC[C@H](N2C(=O)CNc3ncc(-c4ccc(C(C)(C)O)nc4)nc32)CC1", "host": "human", "dose": "60 mg", "notes": "patients", "Vd/F [L]": 236}
{"SMILES": "N#CN1C[C@H](n2nc(-c3ccc(Oc4ccc(Cl)cn4)cc3)c(C(N)=O)c2N)CCC12CC2", "host": "human", "dose": "600 mg", "notes": "fed", "Vd/F [L]": 1230}
{"SMILES": "CC(C)(Sc1ccncc1-c1ccc(C#N)c2ccccc12)C(=O)O", "host": "male human", "dose": "2 mg", "notes": "single dose, fasted, healthy volunteers", "Vd/F [L]": 394}
{"SMILES": "C[C@@H](c1ccc2nccn2c1)n1nnc2ncc(-c3cnn(C)c3)nc21", "host": "human", "dose": "200 mg", "Vd/F [L]": 310}
{"SMILES": "COC(=O)N[C@@H](C)CNc1nccc(-c2cn(C(C)C)nc2-c2cc(Cl)cc(NS(C)(=O)=O)c2F)n1", "host": "human", "dose": "50 mg", "notes": "single dose", "Vd/F [L]": 260}
{"SMILES": "CC(C)(C)OC[C@@H]1C(=O)NCCN1C(=O)C[C@H](N)Cc1cc(F)c(F)cc1F", "host": "male human", "dose": "5 mg", "notes": "multiple doses, steady state", "Vd/F [L]": 1960}
{"SMILES": "C[C@@]1(c2cc(NC(=O)c3ccc(C#N)cn3)ccc2F)C=CSC(N)=N1", "host": "human", "dose": "30 mg", "notes": "single dose", "Vd/F [L]": 276}
{"SMILES": "Cc1cc(Nc2cc(N3CCN(C)CC3)nc(/C=C/c3ccccc3)n2)n[nH]1", "host": "human", "dose": "200 mg/m²", "notes": "patients", "Vd/F [L]": 2280}
